Source: ChEMBL document CHEMBL5543129, “Peptide Inhibitor Targeting the Extraterminal Domain in BRD4 Potently Suppresses Breast Cancer Both In Vitro and In Vivo” (J Med Chem, 2024)
The source made the active and inactive calls.

How the values were obtained:
Format in all cases: functional, cell-based
[1] = system: MCF7; test: Inhibition of colony formation in human MCF7 cells at 10 uM incubated for 2 weeks by crystal violet staining based assay
Method in brief: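 Cells are seeded at 1 × 10^3/well and treated with peptide (10 μM) for 2 weeks, alone or with JQ1 5 μM, iJMJD6 10 μM, ICI 2.5 μM, or tamoxifen 3 μM (tamoxifen-resistant lines). Colonies are stained with crystal violet, dissolved in 10% acetic acid, and read at 590 nm. Three biological repeats.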

[2] = system: MCF7; test: Inhibition of cell migration in human MCF7 cells at 10 uM incubated for 24 hrs by inverted microscopic assay
Method in brief: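 Cells are seeded at 5 × 10^5/well and scratched at 80–90% confluence. They are kept in serum-free medium with peptide (10 μM); partner agents are JQ1 5 μM, iJMJD6 10 μM, or ICI 2.5 μM. Wound area is imaged by inverted microscope at 0 and 12 or 24 h. Wound closure % = (A0−A1)/A0 × 100. Three biological repeats.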

[3] = system: MCF7; test: Cytotoxicity against human MCF7 cells incubated for 1 week by CellTiter 96 Aqueous One Solution based assay; settings: time 1.0 weeks
Method in brief: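 Cells (2 × 10^3/well, DMEM + 10% FBS, 37 °C, 5% CO2) treated with a concentration gradient of peptide for 1 week. MTS reagent added for 1 h, absorbance read at 490 nm, EC50 derived.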

C[C@]12CC[C@@H]3c4ccc(O)cc4C[C@@H](CCCCCCCCC[S+]([O-])CCCC(F)(F)C(F)(F)F)[C@H]3[C@@H]1CC[C@@H]2O (stereo partly drawn)
active: inhibition [1] | inhibition [2] | Activity [3]
